ChEMBL document CHEMBL4330056, “Synthesis and Cytotoxic and Antiviral Profiling of Pyrrolo- and Furo-Fused 7-Deazapurine Ribonucleosides” (J Med Chem, 2018)
The source made the active and inactive calls. The calls are words filed in the database; no cut-off is given here.

Assays:
[1] = biological target: T1, Adenosine kinase (Homo sapiens, UniProt P55263); experiment: Drug metabolism in human BJ cells assessed as ADK-mediated compound phosphorylation by measuring parent compound level per 5x10^5 cells at 10 umol/L after 3 hrs by UPLC-MS/MS analysis; assay type: ADME, cell-based; settings: 10 µM
Outline: (§1)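 BJ (normal) and HCT116 (malignant) cells exposed to nucleoside at 1 or 10 μmol/L for 1 or 3 h. Intracellular nucleoside and its monophosphate quantified against synthetic monophosphate standards. Values given as pmol per 5 × 10^5 cells.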

[2] = biological target: T1, Adenosine kinase; experiment: Drug metabolism in human HCT116 cells assessed as ADK-mediated compound phosphorylation by measuring parent compound level per 5x10^5 cells at 1 umol/L after 3 hrs by UPLC-MS/MS analysis; assay type: ADME, cell-based; settings: 1 µM; outline: as §1
[3] = tested on: CCRF-CEM; experiment: Inhibition of DNA synthesis in human CCRF-CEM cells assessed as DNA synthesis level at 5 times IC50 concentration after 24 hrs by BrdU incorporation assay (reference value: 43.39%); assay type: functional; parameters: scale not given: the % may be the effect or the level left
[4] = biological target: T1, Adenosine kinase; experiment: Substrate activity at recombinant human ADK assessed as compound phosphorylation at 50 uM after 20 mins in presence of [3H]-adenosine by UPLC; assay type: ADME
[5] = tested on: Influenza A virus; experiment: Antiviral activity against Influenza A virus (A/Mexico/4108/2009(H1N1)) infected in MDCK cells assessed as inhibited virus-induced cytopathic effect incubated for 2 days by XTT assay; assay type: functional, organism-based
[6] = biological target: T1, Adenosine kinase; experiment: Drug metabolism in human HCT116 cells assessed as ADK-mediated compound phosphorylation by measuring parent compound level per 5x10^5 cells at 1 umol/L after 1 hr by UPLC-MS/MS analysis; assay type: ADME, cell-based; settings: 1 µM; outline: as §1
[7] = tested on: DNA; experiment: Induction of DNA damage in human U2OS cells transfected with 53BP1-GFP fusion gene assessed as increase in number of foci per nucleus at 1 to 5 times IC50 concentration measured at 1 hr intervals for 11 hrs by fluorescence-based assay; assay type: functional, cell-based
Outline: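 U2OS osteosarcoma reporter line stably expressing 53BP1-GFP treated up to 11 h, with etoposide as the double-strand-break reference. 53BP1 foci in nuclei imaged by confocal microscopy (40× objective).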

[8] = tested on: CCRF-CEM; experiment: Induction of cell cycle arrest in human CCRF-CEM cells assessed as accumulation at subG1 phase at IC50 concentration after 24 hrs by propidium iodide-staining based flow cytometry (reference value: 3.45%); assay type: functional
[9] = biological target: T1, Adenosine kinase; experiment: Drug metabolism in human HCT116 cells assessed as ADK-mediated compound phosphorylation by measuring parent compound level per 5x10^5 cells at 10 umol/L after 1 hr by UPLC-MS/MS analysis; assay type: ADME, cell-based; settings: 10 µM; outline: as §1
[10] = Metabolic stability in human liver microsomes assessed as compound remaining at 5 umol/L after 30 mins relative to control; assay type: ADME, Microsome; settings: read-out: Stability
Outline: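 Human microsomal fraction; percent compound remaining over time.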

[11] = biological target: T1, Adenosine kinase; experiment: Drug metabolism in human BJ cells assessed as ADK-mediated compound phosphorylation by measuring parent compound level per 5x10^5 cells at 10 umol/L after 1 hr by UPLC-MS/MS analysis; assay type: ADME, cell-based; settings: 10 µM; outline: as §1
[12] = biological target: T1, Adenosine kinase; experiment: Drug metabolism in human BJ cells assessed as ADK-mediated compound phosphorylation by measuring parent compound level per 5x10^5 cells at 1 umol/L after 1 hr by UPLC-MS/MS analysis; assay type: ADME, cell-based; settings: 1 µM; outline: as §1
[13] = biological target: T1, Adenosine kinase; experiment: Drug metabolism in human BJ cells assessed as ADK-mediated compound phosphorylation by measuring parent compound level per 5x10^5 cells at 1 umol/L after 3 hrs by UPLC-MS/MS analysis; assay type: ADME, cell-based; settings: 1 µM; outline: as §1
[14] = tested on: HCT-116; experiment: Antiproliferative activity against p53 gene knocked out human HCT116 cells after 3 days by MTS assay; assay type: functional, cell-based; settings: HCT-116, 72 h
[15] = tested on: CCRF-CEM; experiment: RNA incorporation activity in human CCRF-CEM assessed as NMP content per microgram of nucleic acid at 3.52 uM after 2.5 hrs by […]; assay type: functional
Outline: (§2)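 CCRF-CEM cells exposed to nucleoside for 2.5 h, then harvested at once. RNA and DNA isolated separately and enzymatically digested; nucleoside content of each nucleic acid fraction quantified by HPLC-MS.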

[16] = biological target: T1, Adenosine kinase; experiment: Drug metabolism in human HCT116 cells assessed as ADK-mediated compound phosphorylation by measuring parent compound level per 5x10^5 cells at 10 umol/L after 3 hrs by UPLC-MS/MS analysis; assay type: ADME, cell-based; settings: 10 µM; outline: as §1
[17] = tested on: CCRF-CEM; experiment: DNA incorporation activity in human CCRF-CEM assessed as NMP content per microgram of nucleic acid at 3.52 uM after 2.5 hrs by […]; assay type: functional; outline: as §2
[18] = Stability in human plasma assessed as compound remaining at 3.3 umol/L after 15 mins by RF-MS analysis relative to control; assay type: ADME, cell-free; settings: read-out: Stability
[19] = tested on: CCRF-CEM; experiment: DNA incorporation activity in human CCRF-CEM assessed as NMP content per microgram of nucleic acid at 4.48 uM after 2.5 hrs by […]; assay type: functional; outline: as §2
[20] = tested on: OCI-AML2; experiment: Mitochondrial toxicity in human OCI-AML2 cells assessed as effect on ATP5A protein expression at 1 to 5 times IC50 after 24 to 72 hrs by Western blot analysis; assay type: cell-based
[21] = tested on: CCRF-CEM; experiment: RNA incorporation activity in human CCRF-CEM assessed as NMP content per microgram of nucleic acid at 4.48 uM after 2.5 hrs […]; assay type: functional
[22] = tested on: OCI-AML2; experiment: Mitochondrial toxicity in human OCI-AML2 cells assessed as effect on UQCRC2 protein expression at 1 to 5 times IC50 after 24 to 72 hrs by Western blot analysis; assay type: cell-based
[23] = tested on: OCI-AML2; experiment: Mitochondrial toxicity in human OCI-AML2 cells assessed as reduction in CO2 protein expression at 1 to 5 times IC50 after 24 to 72 hrs by Western blot analysis; assay type: cell-based
[24] = tested on: CCRF-CEM; experiment: DNA incorporation activity in human CCRF-CEM assessed as dMP content per microgram of nucleic acid at 4.48 uM after 2.5 hrs […]; assay type: functional
[25] = tested on: OCI-AML2; experiment: Mitochondrial toxicity in human OCI-AML2 cells assessed as reduction in SDHB protein expression at 1 to 5 times IC50 after 24 to 72 hrs by Western blot analysis; assay type: cell-based
[26] = Mitochondrial toxicity in human OCI-AML2 cells assessed as reduction in oxidative phosphorylation-based viability after 72 hrs by CellTiterGlo assay; assay type: cell-based
Outline: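 OCI-AML2 leukemia cells, which rely on mitochondrial OXPHOS, treated for 3 days in a survival assay; IC50 reported.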

[27] = tested on: OCI-AML2; experiment: Mitochondrial toxicity in human OCI-AML2 cells assessed as inhibition of MT-CO2 gene expression at 1 to 5 times IC50 after 24 to 72 hrs by RT-PCR analysis; assay type: cell-based
Outline: (§3)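 Expression of the mitochondrial genes MT-CO2 and MT-ND1 measured.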

[28] = tested on: OCI-AML2; experiment: Mitochondrial toxicity in human OCI-AML2 cells assessed as inhibition of MT-ND1 gene expression at 1 to 5 times IC50 after 24 to 72 hrs by RT-PCR analysis; assay type: cell-based; outline: as §3

T1 sequence (P55263 whole entry): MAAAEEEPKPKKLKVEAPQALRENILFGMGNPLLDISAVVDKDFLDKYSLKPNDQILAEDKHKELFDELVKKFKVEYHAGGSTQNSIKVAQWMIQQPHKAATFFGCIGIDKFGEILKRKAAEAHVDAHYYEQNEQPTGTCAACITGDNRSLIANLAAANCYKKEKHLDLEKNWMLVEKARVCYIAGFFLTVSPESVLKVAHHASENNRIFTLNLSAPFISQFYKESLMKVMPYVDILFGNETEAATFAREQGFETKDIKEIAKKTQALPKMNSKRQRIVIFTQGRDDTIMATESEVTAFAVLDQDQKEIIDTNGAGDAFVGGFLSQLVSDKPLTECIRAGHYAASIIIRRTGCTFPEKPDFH

Row | Structure (SMILES) | Drug metabolism [1] [pmol] | Drug metabolism [2] [pmol] | Activity [3] [%] | Activity [4] [%] | Activity [5] | Drug metabolism [6] [pmol] | Activity [7] | Activity [8] [%] | Drug metabolism [9] [pmol] | remaining at 0.5 h, 5 µM [10] [%] | Drug metabolism [11] [pmol] | Drug metabolism [12] [pmol] | Drug metabolism [13] [pmol] | IC50 [14] [nM] | Drug metabolism [16] [pmol] | remaining at 0.25 h, 3.3 µM [18] [%] | IC50 at 72 h [26] [nM] | inhibition (INH) [27] [%] | inhibition (INH) [28] [%] | other results
1 | Cc1ncnc2c1c1c(ccn1C)n2[C@@H]1O[C@H](CO)[C@@H](O)[C@H]1O | 753.01 | 136.87 | 59.89 | 42 | inactive | 54.04 | Active | 5.1 | 450.1 | 98 | 220.71 | 87.1 | 173.96 | 330 | 476.53 | 98 |  |  |  | Activity [15]: 3.74 fmol; Activity [17]: 14.1 fmol
2 | Cc1ncnc2c1c1occc1n2[C@@H]1O[C@H](CO)[C@@H](O)[C@H]1O | 464.66 | 66.31 | 38.88 | 48 | inactive | 27.92 | Active | 7.62 | 119.93 | 99 | 338.91 | 155.12 | 247.21 | 450 | 177.9 | 99 | 340 | 50 | 50 | Activity [19]: 14.3 fmol; Activity [20]: Non-Toxic; Activity [21]: 3.4 fmol; Activity [22]: Non-Toxic; Activity [23]: Toxic; Activity [24]: 15.4 fmol; Activity [25]: Toxic
3 | CSc1ncnc2c1c1occc1n2[C@@H]1O[C@H](CO)[C@@H](O)[C@H]1O |  |  | 41.8 | 56 | inactive |  |  | 6.52 |  | 99 |  |  |  | 210 |  | 99 | 190 | 50 | 50 | 
